Measurements taken from the EternaBench riboswitch data.

Test system: MS2 coat protein
Assay: apparent Kd, MS2 coat protein; higher = weaker binding; RNA-MaP array; FMN 200 µM where present
Method in brief: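 The titrant was SNAP-549-labelled MS2 coat protein, run from 0.7 or 1.5 nM in doubling steps to 3 µM. It was applied to designs transcribed by stalled E. coli RNA polymerase on Illumina sequencing-chip clusters, without ligand first and then with constant ligand, in 100 mM Tris-HCl pH 7.5, 80 mM KCl, 4 mM MgCl2, BSA, DTT, yeast tRNA and Tween-20. The apparent Kd is the median of filtered per-cluster binding-curve fits, with green signal normalised to red-channel RNA signal and control-cluster median Fmax.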

[1] = designed as: OFF switch for flavin mononucleotide, no ligand
[2] = ligand present: flavin mononucleotide, designed as: OFF switch for flavin mononucleotide
[3] = designed as: ON switch for flavin mononucleotide, no ligand
[4] = ligand present: flavin mononucleotide, designed as: ON switch for flavin mononucleotide

Sequence	apparent Kd [1] [nM]	apparent Kd [2] [nM]	apparent Kd [3] [nM]	apparent Kd [4] [nM]
UAAUGACCUGUACCUAGUUGGUGACAUGAGGAUCACCCAUGUCAGGAUAUCGGGUUUGAAAACAACGAGAAGGGACAACGGGUG	20.9	42.1		
AUCUUGUCAGGAUAUGACUACAUAAAAAAAAAAAAAUGUAGUCAGAAGGGACAUGAGGAUCACCCAUGUACUAA	34.9	54.1		
CCUCGACAUGAGGAUCACCCAUGUCAGGAUAUUGUGUAUCGGGUUUUUUACCGAAAGGCGAGAAGGGAUGUGUG	16.9	23.1		
GGCAGAUGAGGAUAUACGUGCAAUCAGUGAUCCAGCCAUUAACAUGAGGAUCACCCAUGUAGAAGGCGUUUUCU	115	195		
ACUUGUAAGCAGAAGGCAGUCAUUAUAUUCGUCAUGUAGACAUGAGGAUCACCCAUGUAUAGUACUGAGGAUAUGCAUCGAUAG	7.84	12.9		
UAUUAGUAAGGAUAUGAGACGUAGGACUUCGGUCCUACGUCUCAGAAGGUACAUGAGGAUCACCCAUGUUUAUU	17.1	26.1		
UGGCGGAGCAGAGGAUAUUACAUGAGGAUCACCCAUGUAUGAACCAAUAGCUGGAAACAGCAAUGUAAGAAGGCUGCUCCGACA	12.1	176		
CAAAGUUGGUAAGGAUAUCCCACAUUAUUCUGACCCGUGCAAGCUACAUGAGGAUCACCCAUGUGGGAGAAGGUGCGUUAUAGA	121	160		
GUCUGGCUAGGAUAUACAGUGUCCACGAGUUAGUUGCUCUAACAUGAGGAUCACCCAUGUAGAAGGAGCGAGAA	20.5	63.7		
GUCGUGCAGCUUUGCUGUACGAGUACAUGAGGAUCACCCAUGUAGGAUAUGGUACGCUUUGCGUGCCAGAAGGACGUGCGUUGG	48	134		
CUCAUGUCAGGAUAUCGUGCAGCUACCGAAAGGUAGCUGCACGAGAAGGGACAUGAGGAUCACCCAUGUAUGAA	22.2	18.4		
CAAAGUUGGUAAGGAUAUCCCACAUUAUUCUGGCCCGUGCAAGCUACAUGAGGAUCACCCAUGUGGGAGAAGGUGCGUUAAAGA	22	33.7		
UAUAUAUAGGCAGGAUAUACAUGAAUAUAUAUAAUGUAGUAUGAUGUAACAUGAGGAUCACCCAUGUAGAAGGGCCAAUAUAUA	36.8	95.2		
AAGCCUACAAUGGUGUAAUGUACAUGAGGAUCACCCAUGUACAGAAGGUGGAAUGUAAAAGGUGCCAAGGAUAUGUAUGCGGGU	12.6	16.4		
AUUAAACAUGAGGAUCACCCAUGUCAACAAAGUCGAGGAUAUGGGCAAAUAAAAUAAGAACCAGAAGGCGAAUAAU			259	38
GACUGACAUGAGGAUCACCCAUGUAUUCGAGCAUGAGGAUAUAUGACACGUCAUCGGCGGAUAGAAGGCAUGGUUG			124	185
UUAUACAUUCGAGGAUAUCGGAGAGAAAUCUUUCGAGAAGGCGAUUCAUGAUGUAUUAUCCUGGACAUGAGGAUCACCCAUGUA			96.8	76.9
ACAUGAGGAUCACCCAUGUAUAGAAUUGAAUGUUAAGAUACGUAGGAUAUCGAGUUUAGUAUGAUCGAGAAGGACGAUCUGAUA			19.8	13.6
AAUAUGUUGCAGAAGGUUAUUUUUAUAACGAUCCAUGAGACAUGAGGAUCACCCAUGUAAUAGAUGAAGGAUAUGCAAUAUAUU	6.21	5.84		
GUCGGAAACGACAAUGAUAGGACUGAGGAUAUACAUAAGUAAGUCCACACAUGAGGAUCACCCAUGUAGAAGGCAGUCCUAUCU	21.9	187		
AAAAAACAUGAGGAUCACCCAUGUGAGGAUAUGCGAAAAAAAAAAAAAAAAAAAAAAAGCAGAAGGUACAAAAA	92.2	47.6		
UUGGAUAUCACAGGAUAUGCUAAGGAUACCUUAGCAGAAGGGUGAUCCAUCCUAUGGCUGUACAUGAGGAUCACCCAUGUGUCA			246	73.6
GCAUGGUGAGGAUAUGCAGAAGGGCAACGGUCAUCAUGACUACAUGAGGAUCACCCAUGUAGAAGGCACACAUG	44.3	54.8		
GGUUGGCGAGGAUAUACAUGAGGAUCACCCAUGUGGUCCUGCGAUGGUGUCGCCCUUUGUAGAAGGCGCGGGUC	45	42.5		
GUUAUUUAUGUAGGAUAUGCGAGGCGAGCCUGAGCAGAAGGACAUGAGGAUCACCCAUGUAUUGCGGUUUGUGUUCAGAUCGCU	17.9	25.6		
ACCAUUUACUAAUUAUCUAUACAUGAGGAUCACCCAUGUUAAGAGGAUAUCAUCGUGAAACGCGAUGAGAAGGCUUAGCAUUCG	55.2	172		
UCACGGGAUUGAGGAUAUAUAUAAAUUUAUACAAUAGAAGGCAAAUUUUUAGUUUUUUCACUUUACAUGAGGAUCACCCAUGUU	26.2	24.2		
UUGGUAUCUGCAGGAUAUUGUAUUUUAAUACUUCAAGAAGGGCAUUACAUGAGGAUCACCCAUGUUUACAUGGUCAUAUUAGUU	26.1	20.8		

Sequence	apparent Kd [1] [nM]	apparent Kd [2] [nM]	apparent Kd [3] [nM]	apparent Kd [4] [nM]
GUCAGCUCGUGAGGAUAUACAACACUGCUUGGGCAGUGUAUUAAGAUCACAUGAGGAUCACCCAUGUAGAAGGCACGAGCUGAU	13.9	216		
CUUUUGUGAGGAUAUCAGUAGUAAAAAAAUAAAAUUUCUACUGAGAAGGCACAUGAGGAUCACCCAUGUUCCUC	34	184		
UGAACAAUGUAGAAGGCCCAUAUUUAUAUAUAGGGAGGAUAUACAUGAGGAUCACCCAUGUAAAGAGCAAGAGGAUUUGACAGA	10.4	22.2		
UCCUUACUGGUCAGGAUAUACAUUCGCUACUCCUUGUAGAAGGGACAUGAGGAUCACCCAUGUACUUUACAUUC	17.4	18.9		
GAUGGCGUCCAAGGAUAUCCUGACCGUUAACAUGAGGAUCACCCAUGUUGCCUAAAGGCGGCAUAGGAGAAGGUGGUACUCUGA			111	155
AAGCGGGCAGGAUAUGCGUACUCACGGGAAAACUGAAUGGUACAUGAGGAUCACCCAUGUAGAAGGGCUUUGAA	48.4	36.3		
GUUAUAAAGGUAGGAUAUUGUAUUAUAAUUAAAUAAGAAGGAUCUCACAUGAGGAUCACCCAUGUAAGAGGAUCACCCAUGUAG	20.1	14.6		
CCAAGGAGAGGAUAUACACGGUUAUGGCCUCUUGAGUGGCGACAUGAGGAUCACCCAUGUAGAAGGCUCAGGGC	20.2	57.4		
AAUUUACAGCUAGGAUAUACAUGAGGAUCACCCAUGUAAUCAUAUGAUAUUUUUUUUGUAUGAGUGUAGAAGGAGCAAAUAAAA	9.38	8.69		
AUUGAUAUUGAGGAUAUGCUUUUAUUUGUUCUUGCAGAAGGCGAUACAUGAGGAUCACCCAUGUUUAUGGAAGU	40.8	48		
CUCACGUUAGUAGGAUAUCCGACAUGAGGAUCACCCAUGUCACUACGCCUCAAGGGAAGGUGUAAGGAGAAGGGCUGAUAAAUA			178	88.3
AAAAAACAUGAGGAUCACCCAUGUCUUCGGACAUGAGGAUAUGUACAGACUUCGGUCUGUACAGAAGGCAUGUCUU			97.2	22.8
UUAAGUUCAGGAUAUGAUGUUUUAAACAUGAGGAUCACCCAUGUAGAUCCUGAAUUAACAUCAGAAGGGAAUAUUU	37.5	217		
UUAAUUAUACAAGGAUAUCUAUUGUUAUUUCGACUUACAUGAGGAUCACCCAUGUUAAUAUAUUUAGAGAAGGUGUAUUUUCAG			86.8	36.5
UAUAUUAUUAUAGGAUAUGGAUAUGAUGCAUAUCCAGAAGGGUGAUUAUAAUAUAUUCUGUACAUGAGGAUCACCCAUGUUUAU			258	75.9
AAAUUUAACGAAGGAUAUGGUUACAUGAGGAUCACCCAUGUGUGCCUUGUGAUCUUGUUUAAGUUCCAGAAGGUCGUAUACAUA	41.7	183		
AACAAGUGAGGAUAUGAUAAUACAACAAACAAACAUCUACAUCAGAAGGCACAUGAGGAUCACCCAUGUUAAUC	22	27.2		
AGUACCAUGUAGAAGGGAUAUCUGAUUCAGAUAUCAGGAUAUACAUGAGGAUCACCCAUGUAAAUGUACUCCACGAAAGUGGAA	22.1	63.8		
UUUAAGUCAGGAUAUCGUUAAUUUAAUUAUUUGUUUUAGUUCGAGAAGGGACAUGAGGAUCACCCAUGUAAUUU	38.8	41.8		
GCAGGCAACGAGAAGGGAGUACAUGAGGAUCACCCAUGUGUCCUCUGCGGCUCAGGAUAUCGCCCUGGGAAAGGUAAGCCUUAA	39.7	176		
GACAGUGCUAAUAAAUAAGAUCUACAUGAGGAUCACCCAUGUAAGGAUAUCGUCAGGAAUACUGACGAGAAGGUACAUGCACUG	15.4	26.2		
UUGGACGUCGAAGGAUAUGUAGGAUAUUCCUACAUGAGGAUCACCCAUGUUGACAUGGAAGAAGGACAGAAGGACGAUGUCCAU			479	6.78
GUAGUGUAGUGAGGAUAUACGAGAUCGAUAGAUCGGCGAUCCAUUUAUACAUGAGGAUCACCCAUGUAGAAGGCACUUCACUAC	6.17	51		
CCUGGAUCAUGAGGAUAUGGUACCUUAUUGGUACCAGAAGGCAUGUCUCUUGACAUGAGGAUCACCCAUGUAAUAAAUUCCAGG			841	114
AGAGCCGGCACCGAGGAUAUUCAUAUUAAAACAUGAGGAUCACCCAUGUAGGCCAGAAGGCCUUGGGAGAAGGCGGAUCGGCUCG			707	39.5
AGUCGGAGCAGAGGAUAUACAUGAGGAUCACCCAUGUAAUAGGAUGAAGCCUGGAAACAGGCAAUGUAGAAGGCUGCUCCGACA	60.1	589		
UGCAUGUAAGGAUAUGCAUCCGCCAACGAACCGGCGGCACAGCAGAAGGUACAUGAGGAUCACCCAUGUGUCCC	34.8	195		
